E-selectin induc: induces E-selectin expression in human endothelial cells; P16581; HUVEC E-selectin immunofluorescence imaging; normalized: neutral wells 0, TNF-alpha wells 100; activation, % at 7.58 µM; hit rate 0.37% among 260,000; AID 686992;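 active = mean E-selectin-positive cell signal at least 10% of the positive control, reached in at least 60% of replicates, without over 20% cell loss; inconclusive = no rule given, readout overlaps actives, possibly toxicity-flagged; inactive = the rest, including those meeting only one limit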
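Test system – human umbilical vein endothelial cells (HUVEC), E-selectin induction · Input – 3,000 HUVEC seeded per well · Buffer or medium – EGM-2, gelatin · Compound dosing – single-point compound dose · Detection – immunofluorescence imaging · Measure – percent E-selectin-positive cells · Controls – TNF-alpha high, DMSO low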
SIRT5 block: blocks human SIRT5 desuccinylation of peptide. Purified SirT5, succinyl-peptide AMC, trypsin-coupled fluorescence. hit rate 1.1% among 330,000. Q9NXA8. AID 652115. inhibition, % at 15 µM; in the data active = inhibition above about 15%; inconclusive = no clear call, values can overlap the other calls
Target sequence (Q9NXA8 whole entry, looked up): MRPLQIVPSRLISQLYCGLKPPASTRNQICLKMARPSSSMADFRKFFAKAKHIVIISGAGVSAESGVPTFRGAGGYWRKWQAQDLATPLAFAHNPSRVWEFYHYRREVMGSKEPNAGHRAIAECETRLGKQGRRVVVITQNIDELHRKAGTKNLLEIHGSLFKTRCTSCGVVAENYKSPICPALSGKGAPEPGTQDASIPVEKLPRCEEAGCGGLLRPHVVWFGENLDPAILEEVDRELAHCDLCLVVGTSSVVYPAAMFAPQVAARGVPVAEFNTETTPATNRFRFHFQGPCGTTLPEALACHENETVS
DENV2 CPE rescue: DENV2-induced cell death inhibition; AID 651640; CPE inhibition, % at 9.99 µM; DENV2-infected cells, cytopathic effect rescue, plate reader; hit rate 1.7% among 350,000; in the data active = CPE inhibition above about 20%, passing the limit was not always enough; inconclusive = no clear call, values can overlap the other calls; tested in BHK-21 cells;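 also: 0% = median of neutral control wells and 100% = median of positive control wells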
The depositor's hits bear a star; ? = inconclusive; nt = no result given. Only some compounds are listed: those with a hit (about 2.9% of all), similar ones and a draw of the others.

SMILES | E-selectin induc | SIRT5 block | DENV2 CPE rescue
O=C(NC1CCCc2ccccc21)C1CCCO1 (centres undefined) | nt | 2 | 3
C[C@@H]1CN([C@@H](C)CO)C(=O)c2cc(NC(=O)CCCCCC(=O)Nc3ccccc3N)ccc2O[C@@H]1CN(C)Cc1ccc2c(c1)OCO2 | nt | 2 | 20*
C[C@@H]1CCCCO[C@H](CN(C)C(=O)Nc2ccc3c(c2)OCO3)[C@H](C)CN([C@@H](C)CO)C(=O)c2cc(NC(=O)Nc3ccccc3)ccc2O1 | nt | 4 | 23*
Clc1cccc(Cc2c(-c3ccccc3)nc3ccc(Br)cn23)c1 | 0 | -1 | 1
CO[C@@H]1CN(C)C(=O)c2ccc(NS(=O)(=O)c3ccc(Oc4ccccc4)cc3)cc2OC[C@H](C)NC[C@H]1C | 0 | 3 | -5
Cc1cccnc1 | nt | nt | 21*
CC(C)NC(=O)Nc1cccc2c1O[C@H](CN(C)C(=O)Nc1ccc(F)cc1)[C@H](C)CN([C@@H](C)CO)C2=O | 1 | 5 | -10
CCOc1ccc(C(=O)CCC(=O)NN2C(=O)NC3(CCCCC3)C2=O)cc1 | 0 | -3 | 2
CC(C)CC#Cc1ccc2c(c1)O[C@H](CN(C)C(=O)C1CCC1)[C@H](C)CN([C@H](C)CO)S2(=O)=O | 2 | 5 | 16
O=C(C[C@@H]1CC[C@H]2[C@@H](COC[C@@H](O)CN2S(=O)(=O)c2ccccc2)O1)Nc1ccc(-c2ccccc2)cc1 | 1 | 0 | -5
COc1ccc(/C=N\NC(=O)c2ccc(-c3ccccc3)cc2)cc1COC(C)=O | nt | -3 | 56*
COc1cccc(C#Cc2ccc([C@@H]3[C@@H](C#N)N(C(=O)C4CCCC4)[C@H]3CO)cc2)c1 | 0 | nt | -2
Cc1cccc(N2CCN(C(C(=O)NCc3ccccc3)c3ccco3)CC2)c1C (centres undefined) | 0 | -1 | 3
C[C@@H]1C=CCCO[C@]12C(=O)N(Cc1ccccc1C(F)(F)F)c1ccccc12 | 0 | 18* | -2
COc1ccc(Cc2nc3ccccc3n2CC(=O)N/N=C/c2ccccc2)cc1OC | -1 | 0 | -4
CCC(=O)OCC(=O)Nc1ncc(C(F)(F)F)cc1Cl | -1 | 5 | 2
CCN1CCN(CCC(=O)Nc2ccccc2OC)CC1 | nt | -3 | 5
Cc1sc2nc(CSC(C)C(=O)Nc3ccc(C#N)cc3)[nH]c(=O)c2c1C (centres undefined) | -2 | 1 | -14
C[C@H](CO)N1C[C@H](C)[C@H](CN(C)Cc2ccccc2)Oc2ccc(NC(=O)Cc3cn(C)c4ccccc34)cc2C1=O | 0 | 1 | 11
C[C@@H]1CN([C@@H](C)CO)C(=O)c2cc(NS(=O)(=O)c3ccc(Cl)cc3)ccc2O[C@@H](C)CCCCO[C@H]1CN(C)S(=O)(=O)c1cccs1 | nt | 0 | 36*
O=C(NCC1CCCO1)c1ccccc1OCc1ccc(F)cc1 (centres undefined) | nt | -8 | 9
CCc1cc2c(=O)c(-c3nc4ccccc4[nH]3)coc2c(CN2CCCCC2)c1O | 0 | -1 | 1
Cc1ccc(C2=NOC(=O)/C2=C\c2ccc(C)o2)cc1 | 11 | 0 | 18
O=C(N[C@H]1C=C[C@@H](CC(=O)N2CCOCC2)O[C@@H]1CO)c1ccccn1 | 0 | -1 | 14
COc1ccc(S(=O)(=O)N(C)C[C@@H]2Oc3ccc(NS(=O)(=O)c4cccs4)cc3CC(=O)N([C@@H](C)CO)C[C@H]2C)cc1 | 0 | -1 | 7
SMILES | E-selectin induc | SIRT5 block | DENV2 CPE rescue
CC(=O)N1[C@@H]2c3ccc(-c4ccccc4)c(=O)n3C[C@H]1[C@H](CO)[C@H]2C(=O)Nc1ccccc1 | -1 | -7 | 48*
CC(C)CC#Cc1ccc2c(c1)O[C@H](CN(C)C(=O)C1CCCCC1)[C@@H](C)CN([C@H](C)CO)S2(=O)=O | -1 | 21* | 6
CO[C@H]1CN(C)C(=O)c2ccc(NS(=O)(=O)c3cccc(F)c3)cc2OC[C@H](C)NC[C@@H]1C | 2 | -3 | 4
COc1ccc(S(=O)(=O)N(C)C[C@@H]2OCCCC[C@@H](C)Oc3ccc(NS(=O)(=O)c4ccc(C)cc4)cc3C(=O)N([C@@H](C)CO)C[C@@H]2C)cc1 | 0 | 23* | -2
COc1ccc(S(=O)(=O)Nc2cccc3c2O[C@H](CN(C)C(=O)Nc2ccc4c(c2)OCO4)[C@H](C)CN([C@H](C)CO)C3=O)cc1 | 0 | 2 | 7
Cc1c2c(c(C)n1C)C(C(=O)NC1CCCCC1)N(Cc1ccccc1)C2=O (centres undefined) | 1 | -5 | -1
Cc1ccc(S(=O)(=O)NCC(=O)OCC(=O)N(Cc2ccccc2)C(C)(C)C)cc1 | 0 | 1 | 93*
Cc1ccc(S(=O)(=O)N2[C@@H](c3ccc(C(C)(C)C)cc3)C(C(=O)O)=CC[C@H]2c2ccc(C(C)C)cc2)cc1 | 0 | 28* | -24
O=C(NN=Cc1cc(=O)[nH]c(=O)[nH]1)c1ccncc1 | 0 | -5 | nt
C[C@H]1CN([C@@H](C)CO)C(=O)c2cccc(NC(=O)c3ccc(-c4nccs4)cc3)c2O[C@@H]1CN(C)C(=O)NC1CCCCC1 | -4 | 1 | 0
COc1cc(-c2cnc3c(NC=O)cc(-c4ccc(C)cc4)cn23)cc(OC)c1OC | 0 | nt | 95*
c1ccc(CCN2CCN=C2Nc2ccccc2)cc1 | 0 | -2 | 9
C[C@@H]1CN([C@H](C)CO)C(=O)c2c(c3ccccc3n2C)-c2ccccc2CO[C@H]1CN(C)S(=O)(=O)c1ccc(C(F)(F)F)cc1 | -1 | 25* | -8
